Laboratory results from ChEMBL document CHEMBL1629545, “A morpholino oligomer targeting highly conserved internal ribosome entry site sequence is able to inhibit multiple species of picornavirus” (Antimicrob Agents Chemother, 2008).
Activity calls are given as the source filed them. The calls are words filed in the database; no cut-off is given here.

Experiments:
[1] = tested on: Poliovirus 1; experiment: Antiviral activity against Human poliovirus type 1 infected in Human HeLa cell assessed as inhibition of translation at 10 ug/ml by luciferase reporter gene assay; type: functional, organism-based
Method in brief: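 In-cell translation control: HeLa cells electroporated with 20 μg PV1-Luc replicon RNA were placed in medium with 10 μg/ml puromycin at 37°C in 5% CO2. Luciferase in lysates was read by luminometer at hourly time points after transfection. Two experiments were averaged.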

[2] = tested on: Vero; experiment: Cytotoxicity against African green monkey Vero cells at 10 uM after 24 hrs by MTS assay; type: cell-based; conditions: chlorocebus sabaeus
[3] = tested on: SK-N-MC; experiment: Cytotoxicity against human SK-N-MC cell at 10 uM after 24 hrs by MTS assay; type: cell-based
[4] = tested on: HeLa; experiment: Cytotoxicity against human HeLa cells at 10 uM by MTS assay; type: cell-based
Method in brief: (§1)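 HeLa cells at ~80% confluence, uninfected, exposed to 1–100 μM PPMO or water (mock) in serum-free DMEM-F-12 (1:1) for 24 h. MTS reagent was added for 4 h and absorbance read at 492 nm. Viability was expressed as percent of water-treated cells (set to 100%), averaged over 12 wells.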

[5] = tested on: HeLa; experiment: Cytotoxicity against human HeLa cells 10 uM after 24 hrs by MTS assay; type: cell-based; method in brief: as §1

With `COc1ccc(C[C@H](N)C(=O)N[C@H]2[C@@H](O)[C@H](n3cnc4c(N(C)C)ncnc43)O[C@@H]2CO)cc1` the Activity [1] was “Active”.

For `Cc1cn([C@H]2CNC[C@@H](COP(=O)(N(C)C)N3C[C@@H](COP(=O)(N(C)C)N4C[C@@H](COP(=O)(N(C)C)N5C[C@@H](COP(=O)(N(C)C)N6C[C@@H](COP(=O)(N(C)C)N7C[C@@H](COP(=O)(N(C)C)N8C[C@@H](COP(=O)(N(C)C)N9C[C@@H](COP(=O)(N(C)C)N%10C[C@@H](COP(=O)(N(C)C)N%11C[C@@H](COP(=O)(N(C)C)N%12C[C@@H](COP(=O)(N(C)C)N%13C[C@@H](COP(=O)(N(C)C)N%14C[C@@H](COP(=O)(N(C)C)N%15C[C@@H](COP(=O)(N(C)C)N%16C[C@@H](COP(=O)(N(C)C)N%17C[C@@H](COP(=O)(N(C)C)N%18C[C@@H](COP(=O)(N(C)C)N%19C[C@@H](COP(=O)(N(C)C)N%20C[C@@H](COP(=O)(N(C)C)N%21C[C@@H](COP(=O)(N(C)C)N%22C[C@@H](COP(=O)(N(C)C)N%23CCN(C(=O)CCNC(=O)CCCCCNC(=O)[C@H](CCCNC(=N)N)NC(=O)CCCCCNC(=O)[C@H](CCCNC(=N)N)NC(=O)[C@H](CCCNC(=N)N)NC(=O)CCCCCNC(=O)[C@H](CCCNC(=N)N)NC(=O)[C@H](CCCNC(=N)N)NC(=O)CCCCCNC(=O)[C@H](CCCNC(=N)N)NC(=O)[C@H](CCCNC(=N)N)NC(=O)CCCCCNC(=O)[C@@H](N)CCCNC(=N)N)CC%23)O[C@@H](n%23cc(C)c(=O)[nH]c%23=O)C%22)O[C@@H](n%22cnc%23c(N)ncnc%23%22)C%21)O[C@@H](n%21ccc(N)nc%21=O)C%20)O[C@@H](n%20cnc%21c(=O)[nH]c(N)nc%21%20)C%19)O[C@@H](n%19cnc%20c(=O)[nH]c(N)nc%20%19)C%18)O[C@@H](n%18cc(C)c(=O)[nH]c%18=O)C%17)O[C@@H](n%17cnc%18c(=O)[nH]c(N)nc%18%17)C%16)O[C@@H](n%16cc(C)c(=O)[nH]c%16=O)C%15)O[C@@H](n%15cc(C)c(=O)[nH]c%15=O)C%14)O[C@@H](n%14cc(C)c(=O)[nH]c%14=O)C%13)O[C@@H](n%13cnc%14c(=O)[nH]c(N)nc%14%13)C%12)O[C@@H](n%12ccc(N)nc%12=O)C%11)O[C@@H](n%11cc(C)c(=O)[nH]c%11=O)C%10)O[C@@H](n%10ccc(N)nc%10=O)C9)O[C@@H](n9cc(C)c(=O)[nH]c9=O)C8)O[C@@H](n8cc(C)c(=O)[nH]c8=O)C7)O[C@@H](n7cnc8c(=O)[nH]c(N)nc87)C6)O[C@@H](n6cnc7c(N)ncnc76)C5)O[C@@H](n5cnc6c(N)ncnc65)C4)O[C@@H](n4ccc(N)nc4=O)C3)O2)c(=O)[nH]c1=O` (stereo partly specified), the Activity [2] was “Non-toxic”, the Activity [3] was “Non-toxic” and the Activity [4] was “Non-toxic”. The Activity [5] was “Toxic” and the Activity [1] was “inactive”.

For `Cc1cn([C@H]2CN(P(=O)(OC[C@@H]3CN(P(=O)(OC[C@@H]4CN(P(=O)(OC[C@@H]5CN(P(=O)(OC[C@@H]6CN(P(=O)(OC[C@@H]7CN(P(=O)(OC[C@@H]8CN(P(=O)(OC[C@@H]9CN(P(=O)(OC[C@@H]%10CN(P(=O)(OC[C@@H]%11CN(P(=O)(OC[C@@H]%12CN(P(=O)(OC[C@@H]%13CN(P(=O)(OC[C@@H]%14CN(P(=O)(OC[C@@H]%15CN(P(=O)(OC[C@@H]%16CN(P(=O)(OC[C@@H]%17CN(P(=O)(OC[C@@H]%18CN(P(=O)(OC[C@@H]%19CNC[C@H](n%20cnc%21c(=O)[nH]c(N)nc%21%20)O%19)N(C)C)C[C@H](n%19ccc(N)nc%19=O)O%18)N(C)C)C[C@H](n%18cnc%19c(N)ncnc%19%18)O%17)N(C)C)C[C@H](n%17cc(C)c(=O)[nH]c%17=O)O%16)N(C)C)C[C@H](n%16cc(C)c(=O)[nH]c%16=O)O%15)N(C)C)C[C@H](n%15cnc%16c(=O)[nH]c(N)nc%16%15)O%14)N(C)C)C[C@H](n%14ccc(N)nc%14=O)O%13)N(C)C)C[C@H](n%13cnc%14c(=O)[nH]c(N)nc%14%13)O%12)N(C)C)C[C@H](n%12ccc(N)nc%12=O)O%11)N(C)C)C[C@H](n%11cnc%12c(=O)[nH]c(N)nc%12%11)O%10)N(C)C)C[C@H](n%10cc(C)c(=O)[nH]c%10=O)O9)N(C)C)C[C@H](n9cc(C)c(=O)[nH]c9=O)O8)N(C)C)C[C@H](n8ccc(N)nc8=O)O7)N(C)C)C[C@H](n7cnc8c(N)ncnc87)O6)N(C)C)C[C@H](n6cnc7c(=O)[nH]c(N)nc76)O5)N(C)C)C[C@H](n5cnc6c(=O)[nH]c(N)nc65)O4)N(C)C)C[C@H](n4ccc(N)nc4=O)O3)N(C)C)C[C@@H](COP(=O)(N(C)C)N3C[C@@H](COP(=O)(N(C)C)N4C[C@@H](COP(=O)(N(C)C)N5CCN(C(=O)CCNC(=O)CCCCCNC(=O)[C@H](CCCNC(=N)N)NC(=O)CCCCCNC(=O)[C@H](CCCNC(=N)N)NC(=O)[C@H](CCCNC(=N)N)NC(=O)CCCCCNC(=O)[C@H](CCCNC(=N)N)NC(=O)[C@H](CCCNC(=N)N)NC(=O)CCCCCNC(=O)[C@H](CCCNC(=N)N)NC(=O)[C@H](CCCNC(=N)N)NC(=O)CCCCCNC(=O)[C@@H](N)CCCNC(=N)N)CC5)O[C@@H](n5ccc(N)nc5=O)C4)O[C@@H](n4ccc(N)nc4=O)C3)O2)c(=O)[nH]c1=O` (stereo partly specified), the Activity [2] was “Non-toxic”, the Activity [3] was “Non-toxic” and the Activity [4] was “Non-toxic”. For the same compound, the Activity [5] was “Toxic” and the Activity [1] was “inactive”.

In the case of `Cc1cn([C@H]2CN(P(=O)(OC[C@@H]3CN(P(=O)(OC[C@@H]4CN(P(=O)(OC[C@@H]5CN(P(=O)(OC[C@@H]6CN(P(=O)(OC[C@@H]7CN(P(=O)(OC[C@@H]8CN(P(=O)(OC[C@@H]9CN(P(=O)(OC[C@@H]%10CN(P(=O)(OC[C@@H]%11CN(P(=O)(OC[C@@H]%12CN(P(=O)(OC[C@@H]%13CN(P(=O)(OC[C@@H]%14CN(P(=O)(OC[C@@H]%15CNC[C@H](n%16cnc%17c(=O)[nH]c(N)nc%17%16)O%15)N(C)C)C[C@H](n%15cc(C)c(=O)[nH]c%15=O)O%14)N(C)C)C[C@H](n%14cc(C)c(=O)[nH]c%14=O)O%13)N(C)C)C[C@H](n%13cnc%14c(N)ncnc%14%13)O%12)N(C)C)C[C@H](n%12cnc%13c(N)ncnc%13%12)O%11)N(C)C)C[C@H](n%11ccc(N)nc%11=O)O%10)N(C)C)C[C@H](n%10cnc%11c(N)ncnc%11%10)O9)N(C)C)C[C@H](n9cc(C)c(=O)[nH]c9=O)O8)N(C)C)C[C@H](n8cnc9c(N)ncnc98)O7)N(C)C)C[C@H](n7cnc8c(=O)[nH]c(N)nc87)O6)N(C)C)C[C@H](n6cc(C)c(=O)[nH]c6=O)O5)N(C)C)C[C@H](n5cnc6c(N)ncnc65)O4)N(C)C)C[C@H](n4cc(C)c(=O)[nH]c4=O)O3)N(C)C)C[C@@H](COP(=O)(N(C)C)N3C[C@@H](COP(=O)(N(C)C)N4C[C@@H](COP(=O)(N(C)C)N5C[C@@H](COP(=O)(N(C)C)N6C[C@@H](COP(=O)(N(C)C)N7C[C@@H](COP(=O)(N(C)C)N8C[C@@H](COP(=O)(N(C)C)N9C[C@@H](COP(=O)(N(C)C)N%10CCN(C(=O)CCNC(=O)CCCCCNC(=O)[C@H](CCCNC(=N)N)NC(=O)CCCCCNC(=O)[C@H](CCCNC(=N)N)NC(=O)[C@H](CCCNC(=N)N)NC(=O)CCCCCNC(=O)[C@H](CCCNC(=N)N)NC(=O)[C@H](CCCNC(=N)N)NC(=O)CCCCCNC(=O)[C@H](CCCNC(=N)N)NC(=O)[C@H](CCCNC(=N)N)NC(=O)CCCCCNC(=O)[C@@H](N)CCCNC(=N)N)CC%10)O[C@@H](n%10cnc%11c(=O)[nH]c(N)nc%11%10)C9)O[C@@H](n9ccc(N)nc9=O)C8)O[C@@H](n8cnc9c(N)ncnc98)C7)O[C@@H](n7ccc(N)nc7=O)C6)O[C@@H](n6ccc(N)nc6=O)C5)O[C@@H](n5ccc(N)nc5=O)C4)O[C@@H](n4cnc5c(N)ncnc54)C3)O2)c(=O)[nH]c1=O` (stereo partly specified), the Activity [2] is reported as “Non-toxic”, the Activity [3] is reported as “Non-toxic” and the Activity [4] is reported as “Non-toxic”. The Activity [5] was “Toxic” and the Activity [1] was “inactive”.
